Source: PubChem BioAssay
The full list was thinned out, with hits kept by preference.
bCat KO growth – primary screen for growth suppressors in beta-catenin knockout HCT116 cells (colon tumor, human). HCT116 beta-catenin knockout viability, CellTiter-Glo, 60 h; hits give low values. viability, % at 10 µM. hit rate 1.5% among 140,000;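 active = viability at or under a set limit, the compound median less 4 SD, cut at about 6% in these data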;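 note: 0% = Hyamine 1622 control at 20 µM and 100% = untreated cell control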
PTEN del growth – growth suppression of PTEN-null HCT116, primary screen, cell-based, CellTiter-Glo | HCT116 PTEN-null viability, 60 h; hits give low values | viability, % at 10 µM | hit rate 1.2% among 140,000 | AID 827, 2007;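 active = viability at or below a set limit, 4 SD under the median of all tested compounds, cut at about 3.7% in these data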;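 note: PTEN knockout HCT116 line with beta catenin targeted HCT116 as companion control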
H69AR inhibit – proliferation blockers of H69AR lung cancer cells, primary screen, cell-based, human, 86K library; hit rate 6% among 85,000; H69AR lung tumor viability, ATP luminescence, 72 h; hits give low values; viability, % at 10 µM;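 active = viability at or below 40%; inactive = viability above 40%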;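 note: multidrug resistant small cell line overexpressing MRP-1 efflux transporter; 100% = mean luminescence of untreated control wells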
Fibroblast inh – antiproliferative effect on LL 47 fibroblasts – human, LL 47 cells, CellTiter-Glo luminescence, primary screen; LL 47 human lung fibroblast viability, ATP luminescence; hits give low values; viability, % at 10 µM; hit rate 1.1% among 85,000; AID 719, 2007;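 active = viability at or below 50% in the single dose screen; inactive = viability above 50%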;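 note: compound exposure lasted 72 h before the ATP readout; 100% = median luminescence of untreated cell-only wells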
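test system = LL 47 human lung fibroblasts | amount = 1,150 fibroblasts seeded per well | medium = 15% FBS in IMEM | times = overnight cell rest, 72 h compound treatment at 37 °C | measured by = CellTiter-Glo luminescence measuring cellular ATP | read-out = viability percentage against median untreated-cell control | benchmarks = cell-only wells, no compound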
HUVEC inhibit – inhibitors of HUVEC proliferation, primary screen, cell-based, 384-well; CellTiter-Glo luminescence, 72 h; hits give low values; viability, % at 10 µM (by protocol); hit rate 1.1% among 86,000; AID 648, 2007;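 active = viability at or below 30%; inactive = viability above 30%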;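 note: 100% = median luminescence of DMSO-only cell control wells on each plate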
Numbers without * were called inactive; / = no result given.

SMILES	bCat KO growth	PTEN del growth	H69AR inhibit	Fibroblast inh	HUVEC inhibit
C/C(=N\NC(=O)c1c(Br)c(C)nn1C)c1ccc(NC(=O)C(C)Oc2ccc(Cl)cc2C)cc1 (stereo not drawn)	0.9*	1.4*	/	/	/
COCCn1c(N)c(C(=O)Nc2sc3c(c2C(=O)OC)CCCC3)c2nc3ccccc3nc21	4.0*	4	43	86	81
CCCCn1c(CCC)nc([N+](=O)[O-])c1Sc1ccc(Cl)cn1	16	14	2.4*	72	77
O=C(NCCc1ccc(Cl)cc1)C1CCC(CNc2c(N3CCCCC3)c(=O)c2=O)CC1 (stereo not drawn)	78	79	/	/	/
Cc1c(NC(=O)OC(C)C)sc(=S)n1C	101	91	102	105	102
COc1cc(NC(=S)N2CCC(C(O)(c3ccccc3)c3ccccc3)CC2)cc(OC)c1	77	84	/	/	/
O=C(Nc1ccccc1)c1ccc(OC(=O)c2cc3ccccc3o2)cc1	89	95	89	93	75
O=C(Nc1ccc(Cl)cn1)c1cc2ccccc2o1	86	92	87	87	93
CC(C)Oc1ccc(CC2CCC(=O)N(C)C2=O)cc1 (stereo not drawn)	100	97	/	/	/
CCOC(=O)/C(=C\Nc1ccccc1C(F)(F)F)Sc1ncc(C(F)(F)F)cc1Cl	73	78	100	104	138
CC(C)CNC(=O)c1c(N)n(/N=C/c2cccnc2)c2nc3ccccc3nc12	/	/	46	100	67
COc1ccc(N(C(=O)CCl)C(C)(C(=O)Nc2c(C)cccc2C)c2ccccn2)cc1 (stereo not drawn)	81	83	/	/	/
CSc1ccc(CNc2ccc(C)cc2)cc1	82	88	/	/	/
CCOc1ccc(OCC)c(NC(=O)CN2CCN(c3cccc(C)c3)C(C)C2)c1 (stereo not drawn)	32	88	19*	76	63
O/N=C1\CCCC\C1=C/c1ccccc1	96	97	/	/	/
CC(=O)Nc1ccc(S(=O)(=O)NC2=C(N3CCN(Cc4ccccc4)CC3)C(=O)c3ccccc3C2=O)cc1	55	64	31*	103	7.0*
CN(C)c1ccc(/C=C(\C#N)C(=O)Nc2nc3c(s2)CCN(Cc2ccccc2)C3)cc1	55	68	2.4*	83	24*
O=C(NNC(=O)c1ccc([N+](=O)[O-])cc1Cl)c1ccncc1	93	97	/	/	/
CCC(OCC(O)CN1CCN(CCN2C(=O)c3cccc4cccc(c34)C2=O)CC1)c1ccccc1 (stereo not drawn)	5.9*	9	/	/	/
Cc1ccc2[nH]c(=O)c(CN(Cc3cccnc3)C(=O)c3ccncc3)cc2c1	46	47	28*	88	62
CC(Sc1nnnn1-c1ccc(Cl)cc1)C(=O)NCC(=O)Nc1ccc(F)c(F)c1F (stereo not drawn)	83	73	/	/	/
COc1ccc(-c2cc(C(=O)OCC(=O)Nc3cc(C)on3)c3ccccc3n2)cc1OC	81	92	/	/	/
C=CCn1c(SCc2c(C)noc2C)nc2ccccc2c1=O	16	15	20*	43*	46
Cc1ccc(N(CC(O)CON=C2c3ccccc3-c3ccccc32)S(C)(=O)=O)cc1 (stereo not drawn)	19	15	15*	98	66
CCN(CC)CCCNC(=O)c1cc(-c2ccc(Cl)c(Cl)c2)on1	2.0*	2.4*	/	/	/
SMILES	bCat KO growth	PTEN del growth	H69AR inhibit	Fibroblast inh	HUVEC inhibit
COCCNc1nnc(SCC(=O)c2c[nH]c3ccccc23)s1	86	89	/	/	/
Cc1ccccc1C(=O)Nc1ccccc1	88	92	110	105	98
Cn1c(=O)n(CCc2ccccc2)c(=O)c2c1nc1n2CCCN1CCc1ccccc1	16	16	92	46*	3.7*
N#Cc1c(/N=C/c2ccco2)oc(-c2ccccc2)c1-c1ccccc1	98	103	98	92	109
O=S(=O)(c1ccc(-c2nnc(SCc3nnc(-c4ccccc4)o3)o2)cc1)N1CCCC1	86	89	/	/	/
Cc1cc(Cl)c(OCCCCNC(C)(C)C)c(Br)c1	65	64	/	/	/
C=CCc1ccc(OCC(O)CN2CCCCC2)c(OC)c1 (stereo not drawn)	106	108	83	101	91
CCCc1sc(N/N=C/c2ccccn2)nc1-c1ccc(Br)cc1	7	11	11*	29*	5.2*
CN1CCN(c2ccccc2NC(=O)COc2ccc(Br)cc2)CC1	90	/	87	96	85
Cn1cc(/C=N/n2cnc3scc(-c4ccccc4)c3c2=O)c2ccccc21	14	12	28*	51	38
CCc1nnc2n1N=C(c1ccc(-c3ccc(Cl)cc3Cl)o1)CS2	/	/	84	95	97
CCC(=O)Oc1ccc(C(=O)Nc2ccc3c(c2)C(=O)N(C2CCCCC2)C3=O)cc1	72	69	5.3*	93	55
CC(C)=CCCC(C)CN1CCC(O)CC1 (stereo not drawn)	94	91	85	96	81
O=C(Nc1nccs1)c1cccc(N2C(=O)c3cccc4c([N+](=O)[O-])ccc(c34)C2=O)c1	1.7*	1.5*	/	/	/
Cc1sc2ncnc(Sc3nnnn3-c3ccc(Cl)cc3)c2c1C	4.9*	5	1.4*	67	9.9*
CCCCNc1nc(N(C)c2ccccc2)nc(-n2ccnc2)n1	79	70	33*	76	82
CCc1cccc(CC)c1NC(=O)COC(=O)CCc1cc(OC)c(OC)c(OC)c1	88	96	/	/	/
c1ccc(-c2cc(-c3nnc4n3N=C(c3ccc5ccccc5c3)CS4)[nH]n2)cc1	6	1.9*	/	/	/
COc1ccc(/C=C/C(=O)c2cc(F)ccc2OC(=O)c2ccccc2C)cc1OC	2.2*	2.1*	/	/	/
CCn1cc(C(=O)NCc2ccccn2)c(=O)c2cc(F)c(N3CCN(C)CC3)cc21	86	92	72	102	100
Cc1ccc(Cn2c(SCC(=O)Nc3cc(C)on3)nc3ccccc3c2=O)cc1	82	85	17*	36*	53
COc1ccc(-c2nnc(SCC(=O)Nc3ncc(C)s3)n2-c2ccccc2)cc1OC	40	38	17*	82	58
Cc1ccc2[nH]c3c(N4CCCCCC4)ncnc3c2c1	5.1*	9	41	78	32*
Cc1nc2ccccc2n1-c1nc(-c2ccco2)cc(C(F)(F)F)n1	3.1*	2.7*	/	/	/
CN1CCN(C(=O)CSc2nc(-c3cccs3)cc(-c3cccs3)c2C#N)CC1	3.1*	4	5.4*	53	2.0*
CCOC(=O)c1sc(NC(=O)c2ccc(Cl)s2)cc1C	90	96	97	104	67
COc1ccc(-c2noc(CSc3nc4ccccc4c(=O)n3-c3ccccc3)n2)cc1	64	69	29*	86	83
COC(=O)/C(=C\Nc1ccc(Cl)cc1Cl)NC(=O)c1ccc(Cl)cc1Cl	65	63	21*	89	27*
